Test [1] concerns HeLa. Nature of the test: Cytotoxicity against human HeLa cells at 50 uM after 48 hrs by MTS assay. It counts as functional, cell-based. In a few lines: (§1)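 Cells seeded at 2−5 × 10^3 per well by growth rate and allowed to attach overnight. Medium then replaced with medium holding test compound or 0.1% DMSO, made by serial dilution of 100 mM DMSO stocks. Incubated 48 h at 37 °C in humidified 5% CO2. MTS added, 90 min at 37 °C in the dark, absorbance read at 490 nm. Run in triplicate.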

Test [2] has as its system A549. In words: Cytotoxicity against human A549 cells at 50 uM after 48 hrs by MTS assay. The test is classed as functional, cell-based. In a few lines:
as §1
For orientation: Tetrazolium dyes change colour on reduction, which living cells bring about.

The subject of test [3] is MCF7. In words: Cytotoxicity against human MCF7 cells at 50 uM after 48 hrs by MTS assay. The test is classed as functional, cell-based. In a few lines: as §1
Test [4] relates to HCT-116. In words: Cytotoxicity against human HCT116 cells at 50 uM after 48 hrs by MTS assay. It counts as functional, cell-based. In a few lines: as §1
The next test relates to T-24. Nature of the test: Cytotoxicity against human T24 cells at 50 uM after 48 hrs by MTS assay. The test is classed as functional, cell-based. A digest of the protocol: as §1
For test [5], the system named is HeLa. Nature of the test: Cytotoxicity against human HeLa cells after 48 hrs by MTS assay. The test is classed as functional, cell-based. In a few lines:
as §1

The subject of test [6] is A549. Nature of the test: Cytotoxicity against human A549 cells after 48 hrs by MTS assay. It counts as functional, cell-based. The settings on record: A549, 48 h. A digest of the protocol:
as §1

For test [7], the system named is MCF7. Nature of the test: Cytotoxicity against human MCF7 cells after 48 hrs by MTS assay. The test is classed as functional, cell-based. The following applies: MCF7, 48 h. In a few lines: as §1
Test [8] has as its system HCT-116. In words: Cytotoxicity against human HCT116 cells after 48 hrs by MTS assay. The test is classed as functional, cell-based. The following applies: HCT-116, 48 h. In a few lines:
as §1

Test [9] can be described thus: Cytotoxicity against human T24 cells after 48 hrs by MTS assay. It counts as functional, cell-based. The following applies: T-24, 48 h. A digest of the protocol: as §1
Test [10] relates to HCT-116. In words: Induction of autophagy in human HCT116 cells assessed as accrual of membrane vacuoles and autophagosome-like structure with double-membrane sturctures formation at 10 uM after 2 hrs by electron microscopy. It counts as functional, cell-based. In a few lines: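 HCT116 cells in RPMI-1640 treated 2 h. Cells washed three times with PBS, trypsinized and pelleted. Pellets fixed overnight in 4% paraformaldehyde at 4 °C, postfixed 1 h at room temperature in 1% OsO4 in cacodylate buffer, dehydrated stepwise in ethanol, rinsed in propylene oxide and embedded in Spurr resin. Thin sections examined by transmission electron microscopy.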

For test [11], the system named is HCT-116. Nature of the test: Induction of autophagy in human HCT116 cells transfected with plasmid expressing GFP-LC3 at 10 uM by DAPI staining based fluorescence microscopy. The test is classed as functional, cell-based. A digest of the protocol: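 HCT116 cells transfected with a GFP-LC3 plasmid. Transfection was 12 h by the legend and 24 h by the methods. Cells then incubated at 37 °C in RPMI-1640 with test compound or 1/1000 DMSO, fixed and stained with DAPI. GFP-LC3 puncta imaged by confocal fluorescence microscopy.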

For test [12], the system named is HCT-116. Nature of the test: Induction of autophagy in human HCT116 cells assessed as increase in ratio of LC3-II to actin expression at 2.5 uM after 2 hrs by Western blot analysis relative to control. The test is classed as functional. In a few lines: (§2)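 HCT116 colon carcinoma cells were grown in RPMI-1640 with fetal bovine serum and antibiotics, split overnight to 50% confluence, then dosed. Cells were lysed in 50 mM Tris-HCl pH 7.4, 2 mM EDTA, 2 mM EGTA, 1 mM DTT, 1% Triton X-100 and protease inhibitors. SDS-PAGE and PVDF blot used polyclonal anti-LC3, anti-actin and ECL. LC3-II/actin was measured by densitometry, representative of three experiments.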

Test [13] deals with HCT-116. Nature of the test: Induction of autophagy in human HCT116 cells assessed as increase in ratio of LC3-II to actin expression at 5 uM after 2 hrs by Western blot analysis relative to control. The test is classed as functional. A digest of the protocol: as §2
(In general: In western blotting, separated proteins are transferred to a membrane and probed.)

Test [14] concerns HCT-116. Nature of the test: Induction of autophagy in human HCT116 cells assessed as increase in ratio of LC3-II to actin expression at 10 uM after 2 hrs by Western blot analysis relative to control. The test is classed as functional. A digest of the protocol: as §2

The source made the active and inactive calls. The calls are words filed in the database; no cut-off is given here.

For `CC(C)[C@H]1CC(=O)C2=CC3=C(CO)C(=O)C(O)=C[C@@]3(C)CC[C@@]21C`, the outcome in the test on HeLa [1], in the test with A549 [2], in the test with MCF7 [3], with HCT-116 [4] and with T-24 was inactive.
As for `CC(C)C1=C(O)C(=O)C2=CC3=C(CO)C(=O)[C@H](O)C[C@@]3(C)CC[C@@]21C`, the result in the test with HeLa [1], in the test on A549 [2], with MCF7 [3], in the test on HCT-116 [4] and in the test with T-24 was inactive.
As to `C[C@H](CO)[C@H]1CC(=O)[C@@H]2[C@H]3OCC4=C3[C@@](C)(CCC4=O)CC[C@]12C`, the result in the test on HeLa [1], in the test with A549 [2], in the test on MCF7 [3], with HCT-116 [4] and in the test on T-24 was inactive.
For `CC(C)C1=C(O)C(=O)C2=CC3=C(CCC4=C5C=C6C(=O)C(O)=C(C(C)C)[C@@]6(C)CC[C@]5(C)C[C@@H](O)C4=O)C(=O)[C@H](O)C[C@@]3(C)CC[C@@]21C`, the result in the test on HeLa [1], in the test on A549 [2], in the test with MCF7 [3], in the test with HCT-116 [4] and in the test on T-24 was inactive.
`CC1=C2C=C3C(=O)C(O)=C([C@H](C)CO)[C@@]3(C)CC[C@]2(C)C[C@@H](O)C1=O`: the outcome in the test on HeLa [1], in the test on A549 [2], with MCF7 [3], in the test on HCT-116 [4] and with T-24 was inactive.
Usually IC50 stands for the concentration needed to halve the response being measured. Read a low IC50 as higher potency. In the case of `CC(C)C1=C(O)C(=O)C2=CC3=C(CCC4=C5CC6=C(O)C(=O)[C@H](C(C)C)[C@@]6(C)CC[C@]5(C)C[C@@H](O)C4=O)C(=O)[C@H](O)C[C@@]3(C)CC[C@@]21C`, the IC50 in the test with HeLa [5] was determined as 19.3 µM; with A549 [6], 29.7 µM; with MCF7 [7] it was 46.1 µM; with HCT-116 [8] it was 21.3 µM; in [9], 8.16 µM. In addition, the outcome in the test on HCT-116 [10] and in the test with HCT-116 [11] was Active. Also, the Ratio in the test with HCT-116 [12] came to 1.2; in the test on HCT-116 [13], 1.3; with HCT-116 [14], 1.4.
